In ChEMBL document CHEMBL3244294, “Dehydrative metabolites of 1-(3-chlorophenyl)-1methyl-2-phenyl-2-(2-pyridine)ethanol as potential hypocholesteremic agents” (J Med Chem, 1978):

Key:
Serum [1] = test: Drug recovery in pentane extract of Sprague-Dawley rat serum treated with 1-(3-Chlorophenyl)-1-methyl-2-phenyl-2-(2-pyridine)ethanol at 25 mg/kg, ip by RP-HPLC analysis; type: ADME, organism-based; design: dose 25 mg/kg, route intraperitoneal; settings: in vivo
Rattus norvegicus [2] = test: Estrogenicity in Sprague-Dawley rat assessed as uterus weight measured per gram of body weight at 25 mg/kg, po for 7 days in presence of 17-beta estradiol (reference value: 0.01 +/- 0.02 mg); type: ADME, organism-based; design: dose 25 mg/kg, route oral; settings: in vivo, 168 h
How it was run: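 From 7 days later they were dosed orally by intubation with aqueous suspensions (25 mg/kg) for 7 consecutive days. On day 8 uteri were blotted free of fluid and weighed, expressed as mg/g body weight ×100. A standard curve came from sc 17β-estradiol in peanut oil, giving µg estradiol equivalent to 25 mg compound.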

Rattus norvegicus [3] = test: Hypocholesteremic activity in Sprague-Dawley rat assessed as reduction in serum cholesterol level at 25 mg/kg for 7 days relative to control; type: functional; design: scale not given: the % may be the effect or the level left
How it was run: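 Male rats (200 g) were dosed at 25 mg/kg for 7 days, with dosing starting at 1 p.m. Sera were taken 24 h after the final dose, and serum cholesterol was determined by the method of Block et al. Results are reported as mean ± standard deviation and compared with controls by two-tailed Student's t test.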

Serum [4] = test: Drug recovery in Sprague-Dawley rat serum treated with 1-(3-Chlorophenyl)-1-methyl-2-phenyl-2-(2-pyridine)ethanol at 25 mg/kg, ip after 72 hrs by RP-HPLC analysis; type: ADME, organism-based; design: dose 25 mg/kg, route intraperitoneal; settings: in vivo
How it was run: (§1)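 Rats received 25 mg/kg ³H-labelled parent (tritium in 2-phenyl ring) by ip injection as an aqueous 0.26% Tween 80 suspension. Serum was taken by cardiac puncture at 2, 10 or 72 h (three rats), separated at 1700g for 30 min and deproteinized with methanol. The residue was analysed by C-18 reverse-phase HPLC. Values are percent of total recovered HPLC radioactivity.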

Serum [5] = test: Drug recovery in hydrolyzed fraction of Sprague-Dawley rat serum treated with 1-(3-Chlorophenyl)-1-methyl-2-phenyl-2-(2-pyridine)ethanol at 25 mg/kg, ip after 72 hrs by RP-HPLC analysis; type: ADME, organism-based; design: dose 25 mg/kg, route intraperitoneal; settings: in vivo
How it was run: (§2)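 ³H-labelled parent was given at 25 mg/kg ip in aqueous 0.26% Tween 80, and serum was collected by cardiac puncture at 72 h. Part of the serum was hydrolysed for 48 h with aryl sulfatase and glucuronidase, then deproteinized with methanol. The residue was run on C-18 reverse-phase HPLC. Values are percent of total recovered HPLC radioactivity.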

[6] = Drug recovery in sephadex G-10 chromatographic fraction of Sprague-Dawley rat urine treated with 1-(3-Chlorophenyl)-1-methyl-2-phenyl-2-(2-pyridine)ethanol at 25 mg/kg, ip by RP-HPLC analysis; type: ADME, organism-based; design: dose 25 mg/kg, route intraperitoneal; settings: in vivo
How it was run: (§3)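 One rat was dosed ip at 25 mg/kg with ³H-labelled parent in aqueous 0.26% Tween 80, and urine was collected over 72 h. Urine was either pentane-extracted or fractionated on Sephadex G-10; fraction III was the radioactive eluate free of appreciable urine constituents. Fractions were analysed by C-18 reverse-phase HPLC as percent of total recovered radioactivity.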

Serum [7] = test: Drug recovery in Sprague-Dawley rat serum treated with 1-(3-Chlorophenyl)-1-methyl-2-phenyl-2-(2-pyridine)ethanol at 25 mg/kg, ip after 10 hrs by RP-HPLC analysis; type: ADME, organism-based; design: dose 25 mg/kg, route intraperitoneal; settings: in vivo; how it was run: as §1
Serum [8] = test: Drug recovery in Sprague-Dawley rat serum at 25 mg/kg, ip after 10 hrs by RP-HPLC analysis; type: ADME, organism-based; design: dose 25 mg/kg, route intraperitoneal; settings: in vivo; how it was run: as §1
[9] = Drug recovery in pentane extract of Sprague-Dawley rat urine at 25 mg/kg, ip by RP-HPLC analysis; type: ADME, organism-based; design: dose 25 mg/kg, route intraperitoneal; settings: read-out: Drug recovery; how it was run: as §3
Serum [10] = test: Drug recovery in hydrolyzed fraction of Sprague-Dawley rat serum at 25 mg/kg, ip after 72 hrs by RP-HPLC analysis; type: ADME, organism-based; design: dose 25 mg/kg, route intraperitoneal; settings: in vivo; how it was run: as §2
Serum [11] = test: Drug recovery in Sprague-Dawley rat serum at 25 mg/kg, ip after 72 hrs by RP-HPLC analysis; type: ADME, organism-based; design: dose 25 mg/kg, route intraperitoneal; settings: in vivo; how it was run: as §1
Serum [12] = test: Drug recovery in Sprague-Dawley rat serum at 25 mg/kg, ip after 2 hrs by RP-HPLC analysis; type: ADME, organism-based; design: dose 25 mg/kg, route intraperitoneal; settings: in vivo; how it was run: as §1
[13] = Drug recovery in sephadex G-10 chromatographic fraction of Sprague-Dawley rat urine at 25 mg/kg, ip by RP-HPLC analysis; type: ADME, organism-based; design: dose 25 mg/kg, route intraperitoneal; settings: read-out: Drug recovery; how it was run: as §3
Serum [14] = test: Drug recovery in Sprague-Dawley rat serum treated with 1-(3-Chlorophenyl)-1-methyl-2-phenyl-2-(2-pyridine)ethanol at 25 mg/kg, ip after 2 hrs by RP-HPLC analysis; type: ADME, organism-based; design: dose 25 mg/kg, route intraperitoneal; settings: in vivo; how it was run: as §1

| SMILES | Activity (Rattus norvegicus [2]) | Drug recovery (Serum [4]) | Drug recovery (Serum [5]) | Drug recovery [6] | Drug recovery (Serum [7]) | Activity (Rattus norvegicus [3]) | also measured |
| --- | --- | --- | --- | --- | --- | --- | --- |
| C=C(c1cccc(Cl)c1)C(c1ccccc1)c1ccccn1 (stereo not given) |  |  |  |  |  | 10.1% |  |
| C/C(=C(\c1ccc(O)cc1)c1ccccn1)c1cccc(Cl)c1 | 0.02 µg | 0.2% | 0.3% | 0.4% | 0.3% | 30.5% |  |
| C/C(=C(/c1ccc(O)cc1)c1ccccn1)c1cccc(Cl)c1 | 0.03 µg | 1.1% | 0.4% | 3.3% | 0.9% | 38.1% |  |
| CC(O)(c1cccc(Cl)c1)C(c1ccc(O)cc1)c1ccccn1 (stereo not given) | 0.92 µg |  |  |  |  | 43.5% |  |
| C=C(c1cccc(Cl)c1)C(c1ccc(O)cc1)c1ccccn1 (stereo not given) |  |  |  |  |  | 4% |  |

Further lines, with some results ahead:

| Activity (Rattus norvegicus [2]) | Drug recovery (Serum [4]) | Drug recovery (Serum [5]) | Drug recovery [6] | Drug recovery (Serum [7]) | SMILES | Activity (Rattus norvegicus [3]) | also measured |
| --- | --- | --- | --- | --- | --- | --- | --- |
| 0.92 µg |  |  |  |  | C/C(=C(\c1ccccc1)c1ccccn1)c1cccc(Cl)c1 | 62.8% | Drug recovery (Serum [1]): 0.1% |
| 0.22 µg |  |  |  |  | C/C(=C(/c1ccccc1)c1ccccn1)c1cccc(Cl)c1 | 36.1% | Drug recovery (Serum [1]): 0.1% |
| 0.49 µg |  |  |  |  | CC(O)(c1cccc(Cl)c1)C(c1ccccc1)c1ccccn1 (stereo not given) | 49.5% | Drug recovery (Serum [8]): 0.9%; dose excreted [9]: 1.6%; Drug recovery (Serum [10]): 1.2%; Drug recovery (Serum [11]): 1.2%; Drug recovery (Serum [12]): 22%; dose excreted [13]: < 0.1% |
|  | 2.2% | 1.2% | 0.2% | 2.4% | c1ccc(Cc2ccccn2)cc1 |  | Drug recovery (Serum [14]): 4.7% |
